Measured values reported in ChEMBL document CHEMBL1275443, “Functional diversity among metallo-beta-lactamases: characterization of the CAR-1 enzyme of Erwinia carotovora” (2008).
Values after ≈ are worked out from the molar mass of the structure shown.

How the values were obtained:
Type in all cases: functional
[1] = test system: Pectobacterium atrosepticum; test: Antimicrobial activity against Erwinia carotovora subsp. atroseptica DSM 30184 after 24 hrs by broth microdilution method; details: DSM 30184, 24 h
Method in brief: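 CLSI broth microdilution in nutrient broth with an inoculum of 5 x 10^4 CFU/well. MIC was read after 24 h at 28°C under aerobic growth.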

Escherichia coli [2] = test: Antimicrobial activity against Escherichia coli DH5alpha harboring plasmid pLBII carrying beta-lactamase CAR-1 gene after 24 hrs by broth microdilution method
Method in brief: (§1)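 MIC by CLSI broth microdilution in Mueller-Hinton broth at 37°C. Inoculum was 5 x 10^4 CFU/well, and growth was aerobic.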

Escherichia coli [3] = test: Antimicrobial activity against Escherichia coli DH5alpha harboring plasmid BC-SK after 24 hrs by broth microdilution method; method in brief: as §1

| Structure (SMILES) | MIC [1] [µg/mL] | MIC (Escherichia coli [2]) [µg/mL] | MIC (Escherichia coli [3]) [µg/mL] |
| --- | --- | --- | --- |
| CO/N=C(\C(=O)N[C@@H]1C(=O)N2C(C(=O)[O-])=C(C[N+]3(C)CCCC3)CS[C@H]12)c1csc(N)n1 | 2 (≈ 4.16 µM) | – | – |
| CC1(C)S[C@@H]2[C@H](NC(=O)[C@H](N)c3ccccc3)C(=O)N2[C@H]1C(=O)O [AMPICILLIN] | 0.25 (≈ 0.715 µM) | 4 (≈ 11.4 µM) | 1 (≈ 2.86 µM) |
| C[C@H]1[C@H](NC(=O)/C(=N\OC(C)(C)C(=O)O)c2csc(N)n2)C(=O)N1S(=O)(=O)O [AZTREONAM] | 16 (≈ 36.7 µM) | 0.25 (≈ 0.574 µM) | – |
| CO/N=C(\C(=O)N[C@@H]1C(=O)N2C(C(=O)O)=C(COC(C)=O)CS[C@H]12)c1csc(N)n1 [CEFOTAXIME] | 1 (≈ 2.2 µM) | 16 (≈ 35.1 µM) | 0.06 (≈ 0.132 µM) |
| CO[C@@]1(NC(=O)Cc2cccs2)C(=O)N2C(C(=O)O)=C(COC(N)=O)CS[C@@H]21 [CEFOXITIN] | 8 (≈ 18.7 µM) | 8 (≈ 18.7 µM) | 4 (≈ 9.36 µM) |
| CC(C)(O/N=C(\C(=O)N[C@@H]1C(=O)N2C(C(=O)[O-])=C(C[n+]3ccccc3)CS[C@H]12)c1csc(N)n1)C(=O)O [CEFTAZIDIME] | 16 (≈ 29.3 µM) | 1 (≈ 1.83 µM) | 0.5 (≈ 0.915 µM) |
| CO/N=C(\C(=O)N[C@@H]1C(=O)N2C(C(=O)O)=C(COC(N)=O)CS[C@H]12)c1ccco1 [CEFUROXIME] | 0.5 (≈ 1.18 µM) | 256 (≈ 603 µM) | 4 (≈ 9.43 µM) |
| CC(=O)OCC1=C(C(=O)O)N2C(=O)[C@@H](NC(=O)Cc3cccs3)[C@H]2SC1 [CEPHALOTHIN] | 1 (≈ 2.52 µM) | 64 (≈ 161 µM) | 16 (≈ 40.4 µM) |
| C[C@@H](O)[C@H]1C(=O)N2C(C(=O)O)=C(SCCNC=N)C[C@H]12 [IMIPENEM ANHYDROUS] | 0.12 (≈ 0.401 µM) | – | – |
| C[C@@H](O)[C@H]1C(=O)N2C(C(=O)O)=C(S[C@@H]3CN[C@H](C(=O)N(C)C)C3)[C@H](C)[C@H]12 [MEROPENEM] | 0.25 (≈ 0.652 µM) | 0.06 (≈ 0.156 µM) | 0.03 (≈ 0.0782 µM) |
| CCN1CCN(C(=O)N[C@@H](C(=O)N[C@@H]2C(=O)N3[C@@H]2SC(C)(C)[C@@H]3C(=O)O)c2ccccc2)C(=O)C1=O [PIPERACILLIN] | 64 (≈ 124 µM) | 2 (≈ 3.86 µM) | 1 (≈ 1.93 µM) |
| CO[C@@]1(NC(=O)C(C(=O)O)c2ccsc2)C(=O)N2[C@@H](C(=O)O)C(C)(C)S[C@@H]21 (some centres undefined) [TEMOCILLIN] | 64 (≈ 154 µM) | 16 (≈ 38.6 µM) | 16 (≈ 38.6 µM) |
| CC1(C)S[C@@H]2[C@H](NC(=O)[C@H](C(=O)O)c3ccsc3)C(=O)N2[C@H]1C(=O)O [TICARCILLIN] | 4 (≈ 10.4 µM) | 8 (≈ 20.8 µM) | 4 (≈ 10.4 µM) |
